Laboratory results as given in PubChem BioAssay AID652250 (Vanderbilt Specialized Chemistry Center, 2013).
Activity calls are given as the source filed them.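 The calls were made as follows: active = compounds leaving under half of the peptide-driven platelet calcium rise; inactive = the rest.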

These molecules were tested against Proteinase-activated receptor 4 (Homo sapiens) (UniProt Q96RI0) (assay: PAR4 antagonists in human platelets, cell-based, single concentration, washed platelets, Fluo4 calcium (AID 652250)). Conditions: PAR4-AP calcium Fluo4 fluorescence.
Chain of Proteinase-activated receptor 4 (Homo sapiens) (Q96RI0 whole entry, looked up): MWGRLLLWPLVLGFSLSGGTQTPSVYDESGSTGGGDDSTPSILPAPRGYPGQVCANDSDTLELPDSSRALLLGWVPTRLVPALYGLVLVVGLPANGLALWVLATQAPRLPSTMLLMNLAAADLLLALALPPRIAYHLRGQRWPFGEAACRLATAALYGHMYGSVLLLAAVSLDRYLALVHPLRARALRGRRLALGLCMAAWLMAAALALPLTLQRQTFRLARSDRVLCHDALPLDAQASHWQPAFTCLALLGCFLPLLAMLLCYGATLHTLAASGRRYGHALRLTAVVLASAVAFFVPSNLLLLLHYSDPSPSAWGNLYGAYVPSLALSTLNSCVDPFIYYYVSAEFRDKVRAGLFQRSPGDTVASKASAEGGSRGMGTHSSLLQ
Summary of the method: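 Test system: Fluo4-AM-loaded washed human platelets | Input: 10^8 platelets/mL | Signal: Fluorescence at 480/540 nm, 1 s intervals | Controls: PAR4-AP-stimulated DMSO control (100%) | Replication: Triplicate wells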
In the case of Fc1ccc(-c2cn(Cc3ccccc3)c3ccccc23)cn1, the IC50 is reported as 10 µM. COc1cccc(Cn2cc(-c3ccc(OC)nc3)c3ccccc32)c1 showed an IC50 of 14.6 µM.

Same assay, conditions: PAR4-AP calcium Fluo4 fluorescence, at 10 µM, active compounds read low
With COc1ccc(N(C)C(=O)Cc2c(C(=O)O)n(C)c3ccccc23)cc1 the “% of max PAR4-AP calcium response” value was “inactive”. With FC(F)(F)c1cccc(-n2cc(-c3ccccc3)c3c(NCCN4CCOCC4)ncnc32)c1 the “% of max PAR4-AP calcium response” value was “inactive”. With OCCCNc1ncnc2c1c(-c1ccccc1)cn2-c1cccc(Cl)c1 the “% of max PAR4-AP calcium response” value was “inactive”. For Cc1ccc(-n2nc(C(=O)N3CCC(C#N)CC3)c3c4ccccc4n(C)c3c2=O)cc1, the “% of max PAR4-AP calcium response” value was “inactive”. For O=C(N/N=C/c1ccncc1)c1ccn(Cc2ccc(Cl)cc2Cl)n1, the “% of max PAR4-AP calcium response” value was “inactive”. With O=C(c1cn(CCCOc2ccccc2)c2ccccc12)C(F)(F)F the “% of max PAR4-AP calcium response” value was “inactive”. With O=C(Nc1cccc(Br)c1)c1ccn(C(=O)Nc2ccc(Cl)cc2)n1 the “% of max PAR4-AP calcium response” value was “inactive”. Cc1ccc2c(c1)c1c3n2CCN(C(=O)CN2CCN(C(=O)c4ccco4)CC2)C3CCC1 (stereo not drawn) was tested, and the “% of max PAR4-AP calcium response” value was “inactive”. Cc1ccc(-n2cc(-c3ccccc3)c3c(NCc4ccc5c(c4)OCO5)ncnc32)cc1Cl was tested, and the “% of max PAR4-AP calcium response” value was “inactive”. With FC(F)(F)c1cccc(-n2cc(-c3ccccc3)c3c(NC4CCCC4)ncnc32)c1 the “% of max PAR4-AP calcium response” value was “inactive”. For S=C(c1cn(CCOc2ccccc2Cl)c2ccccc12)N1CCCCC1, the % of max PAR4-AP calcium response was 39.9%. With CCCCN(C)c1ncnc2c1c(-c1ccccc1)cn2-c1cccc(C)c1 the “% of max PAR4-AP calcium response” value was “inactive”. For Cc1ccc(-n2cc(-c3ccccc3)c3c(N4CC(C)OC(C)C4)ncnc32)cc1 (stereo not drawn), the “% of max PAR4-AP calcium response” value was “inactive”. In the case of COc1ccc(C)cc1NC(=O)Cc1cn(C)c2ccccc12, the “% of max PAR4-AP calcium response” value is reported as “inactive”. Fc1cc(-c2cn(Cc3ccccc3)c3ccccc23)cc(F)n1 was tested, and the “% of max PAR4-AP calcium response” value was “inactive”. In the case of COc1ccc(-c2cn(Cc3cccc(-c4cccs4)c3)c3ccccc23)cn1, the “% of max PAR4-AP calcium response” value is reported as “inactive”. With CC(C)Oc1ccc(-c2cn(Cc3ccccc3)c3ccccc23)cc1F the “% of max PAR4-AP calcium response” value was “inactive”. In the case of O=C(c1ccccc1)n1cc(-c2nc3cc(Cl)ccc3o2)cn1, the “% of max PAR4-AP calcium response” value is reported as “inactive”. For COc1cc(NS(=O)(=O)c2ccc(NC(=O)c3ccc4c(c3)c(C)c(C)n4C)cc2)ncn1, the “% of max PAR4-AP calcium response” value was “inactive”. Cn1cc(CC(=O)N2CCN(c3ccc([N+](=O)[O-])cc3)CC2)c2ccccc21 was tested, and the “% of max PAR4-AP calcium response” value was “inactive”. For CCc1nn(-c2ccccc2)c2nc(-c3cccc(OC)c3)c3cc(OC)c(OC)cc3c12, the “% of max PAR4-AP calcium response” value was “inactive”. With FC(F)(F)Oc1ccc(-c2cn(Cc3ccccc3)c3ccccc23)cc1 the “% of max PAR4-AP calcium response” value was “inactive”. In the case of Cc1cn(CC(=O)c2ccccc2)c2ccccc12, the “% of max PAR4-AP calcium response” value is reported as “inactive”. For COc1cc(Nc2ncnc3c2c(-c2ccccc2)cn3-c2ccccc2)cc(OC)c1OC, the “% of max PAR4-AP calcium response” value was “inactive”. Cc1ccc(OCCn2cc(C(=S)N3CCOCC3)c3ccccc32)cc1 was tested, and the “% of max PAR4-AP calcium response” value was “inactive”. In the case of Cc1ccc(-n2cc(-c3ccccc3)c3c(N4CCCC4)ncnc32)cc1Cl, the “% of max PAR4-AP calcium response” value is reported as “inactive”. With Cc1ccc(-n2cc(-c3ccccc3)c3c(N4CCCC4)ncnc32)cc1 the “% of max PAR4-AP calcium response” value was “inactive”. With O=C(CN1CCOCC1)n1c2c(c3ccccc31)CCCC2 the “% of max PAR4-AP calcium response” value was “inactive”. With O=C(c1cn(Cc2ccccc2Cl)c2ccccc12)C(F)(F)F the “% of max PAR4-AP calcium response” value was “inactive”. For Cc1c(C)n(C(=O)CSc2ncccn2)c2ccccc12, the “% of max PAR4-AP calcium response” value was “inactive”. With Cc1cccc(NC(=O)Cn2cc(C(=O)C(F)(F)F)c3ccccc32)c1 the “% of max PAR4-AP calcium response” value was “inactive”. Work on COc1ccc2c(c1)c(C(=O)OCCN(C)C)c(C)n2C yielded a % of max PAR4-AP calcium response of 37.4%. In the case of O=C(c1cn(CCOc2ccccc2Cl)c2ccccc12)C(F)(F)F, the “% of max PAR4-AP calcium response” value is reported as “inactive”. With CCc1cc(C(=O)Cc2cnn(-c3ccccc3)c2)c(O)cc1O the “% of max PAR4-AP calcium response” value was “inactive”. CCOc1ncc(-c2cn(Cc3ccccc3)c3ccccc23)cn1 was tested, and the “% of max PAR4-AP calcium response” value was “inactive”. For OCCc1cn(-c2ccccc2)c2ccccc12, the “% of max PAR4-AP calcium response” value was “inactive”.
